For two compounds, IC50 and Activity results are on record in ChEMBL document CHEMBL1156736, “Multidentate small-molecule inhibitors of vaccinia H1-related (VHR) phosphatase decrease proliferation of cervix cancer cells” (J Med Chem, 2009).

The target of assay [1] is Dual specificity protein phosphatase 3 (Homo sapiens, UniProt P51452). The assay can be described thus: Inhibition of recombinant vaccina H1-related phosphatase.
For assay [2], the system named is HeLa. The assay can be described thus: Antiproliferative activity against human HeLa cells at 20 uM after 24 hrs by Trypan blue assay. Format: functional. The method in brief:
(§1)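 10^5 cells (HeLa in DMEM/10% FCS; primary normal keratinocytes from hysterectomy tissue, trypsin-EDTA dispersed, in K-SFM with EGF, pituitary hormone) treated 24 h with 20 μM inhibitor or DMSO; trypsinized and counted with trypan blue in a counting chamber; cell numbers as percentage of DMSO control; mean ± SD, three independent experiments.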

The subject of assay [3] is Ca-Ski. The assay can be described thus: Induction of apoptosis in human CaSki cells assessed as apoptotic cells at 20 uM after 24 hrs by annexin V/propidium iodide based flow cytometry. Format: functional, cell-based. The method in brief: (§2)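 10^5 cells in DMEM/10% FCS incubated 24 h with 20 μM inhibitor or DMSO, trypsinized; half of cells stained with AnnexinV-FITC and propidium iodide, analysed by flow cytometry; live cells taken as AnnexinV- and PI-negative; mean ± SD from three independent experiments.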

Assay [4] addresses T1, M-phase inducer phosphatase 1 (Homo sapiens, UniProt P30304).
T1 sequence (P30304 whole entry): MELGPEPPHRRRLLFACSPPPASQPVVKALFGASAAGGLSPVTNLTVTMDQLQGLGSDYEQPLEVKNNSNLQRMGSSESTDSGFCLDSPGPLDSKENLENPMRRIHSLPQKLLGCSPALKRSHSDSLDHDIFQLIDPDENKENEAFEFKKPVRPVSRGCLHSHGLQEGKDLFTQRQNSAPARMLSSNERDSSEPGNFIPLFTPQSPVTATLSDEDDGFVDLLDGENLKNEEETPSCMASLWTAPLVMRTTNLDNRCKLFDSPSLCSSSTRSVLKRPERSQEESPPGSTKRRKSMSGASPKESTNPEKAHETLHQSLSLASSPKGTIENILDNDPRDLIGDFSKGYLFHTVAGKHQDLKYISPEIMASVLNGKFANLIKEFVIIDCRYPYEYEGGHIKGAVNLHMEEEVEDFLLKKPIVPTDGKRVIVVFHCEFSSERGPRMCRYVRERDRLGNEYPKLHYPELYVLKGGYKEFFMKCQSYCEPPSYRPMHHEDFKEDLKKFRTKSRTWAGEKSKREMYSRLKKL
The assay can be described thus: Inhibition of recombinant Cdc25a.

For assay [5], the system named is HeLa. Description: Induction of apoptosis in human HeLa cells assessed as apoptotic cells at 20 uM after 24 hrs by annexin V/propidium iodide based flow cytometry. Format: functional, cell-based. In short, it runs like this:
as §2

Assay [6] concerns the target T2, Tyrosine-protein phosphatase non-receptor type 1 (Homo sapiens, UniProt P18031).
T2 sequence (P18031 whole entry): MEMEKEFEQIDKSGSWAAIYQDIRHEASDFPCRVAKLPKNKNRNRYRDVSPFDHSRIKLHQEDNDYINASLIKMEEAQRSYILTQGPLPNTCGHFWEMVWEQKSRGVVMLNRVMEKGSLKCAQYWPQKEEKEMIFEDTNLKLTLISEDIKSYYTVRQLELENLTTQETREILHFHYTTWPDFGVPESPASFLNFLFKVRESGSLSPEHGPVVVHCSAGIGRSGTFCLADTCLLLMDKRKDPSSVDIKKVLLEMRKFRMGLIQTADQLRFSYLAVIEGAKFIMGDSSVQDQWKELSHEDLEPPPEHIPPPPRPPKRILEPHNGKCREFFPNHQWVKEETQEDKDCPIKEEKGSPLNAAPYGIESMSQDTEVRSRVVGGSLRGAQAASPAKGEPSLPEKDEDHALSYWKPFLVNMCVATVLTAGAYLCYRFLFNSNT
Description: Inhibition of recombinant PTP1B.

Assay [7] has as its target T3, Dual specificity protein phosphatase 1 (Homo sapiens, UniProt P28562).
T3 sequence (P28562 whole entry): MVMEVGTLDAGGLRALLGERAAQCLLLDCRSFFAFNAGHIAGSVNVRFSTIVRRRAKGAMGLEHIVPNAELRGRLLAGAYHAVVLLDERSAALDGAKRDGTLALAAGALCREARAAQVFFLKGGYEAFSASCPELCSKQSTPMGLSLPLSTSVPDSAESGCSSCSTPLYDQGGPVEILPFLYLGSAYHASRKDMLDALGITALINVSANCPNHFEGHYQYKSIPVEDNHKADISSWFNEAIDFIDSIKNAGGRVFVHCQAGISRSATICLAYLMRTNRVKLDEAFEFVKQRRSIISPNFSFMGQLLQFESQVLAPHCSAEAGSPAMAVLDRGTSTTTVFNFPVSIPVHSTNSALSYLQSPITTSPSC
The assay can be described thus: Inhibition of recombinant MKP1.

For assay [8], the system named is HeLa. Description: Antiproliferative activity against human HeLa cells at 20 uM after 24 hrs by [3H]thymidine incorporation assay relative to control. Format: functional. In short, it runs like this: (§3)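 5×10^4 cells in DMEM complete medium exposed 24 h to 20 μM inhibitor or DMSO vehicle; [3H]thymidine ([…]) added for final 4 h, cells harvested onto glass fiber filters, radioactivity by scintillation counting; expressed relative to DMSO control; mean ± SD of three independent experiments.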
In general terms: Uptake of a labelled nucleoside into DNA is a usual measure of proliferation.

Assay [9] concerns Ca-Ski. Description: Antiproliferative activity against human CaSki cells at 20 uM after 24 hrs by [3H]thymidine incorporation assay relative to control. Format: functional. In short, it runs like this: as §3
Assay [10] deals with T4, Receptor-type tyrosine-protein phosphatase C (Homo sapiens, UniProt P08575).
T4 sequence (P08575 whole entry): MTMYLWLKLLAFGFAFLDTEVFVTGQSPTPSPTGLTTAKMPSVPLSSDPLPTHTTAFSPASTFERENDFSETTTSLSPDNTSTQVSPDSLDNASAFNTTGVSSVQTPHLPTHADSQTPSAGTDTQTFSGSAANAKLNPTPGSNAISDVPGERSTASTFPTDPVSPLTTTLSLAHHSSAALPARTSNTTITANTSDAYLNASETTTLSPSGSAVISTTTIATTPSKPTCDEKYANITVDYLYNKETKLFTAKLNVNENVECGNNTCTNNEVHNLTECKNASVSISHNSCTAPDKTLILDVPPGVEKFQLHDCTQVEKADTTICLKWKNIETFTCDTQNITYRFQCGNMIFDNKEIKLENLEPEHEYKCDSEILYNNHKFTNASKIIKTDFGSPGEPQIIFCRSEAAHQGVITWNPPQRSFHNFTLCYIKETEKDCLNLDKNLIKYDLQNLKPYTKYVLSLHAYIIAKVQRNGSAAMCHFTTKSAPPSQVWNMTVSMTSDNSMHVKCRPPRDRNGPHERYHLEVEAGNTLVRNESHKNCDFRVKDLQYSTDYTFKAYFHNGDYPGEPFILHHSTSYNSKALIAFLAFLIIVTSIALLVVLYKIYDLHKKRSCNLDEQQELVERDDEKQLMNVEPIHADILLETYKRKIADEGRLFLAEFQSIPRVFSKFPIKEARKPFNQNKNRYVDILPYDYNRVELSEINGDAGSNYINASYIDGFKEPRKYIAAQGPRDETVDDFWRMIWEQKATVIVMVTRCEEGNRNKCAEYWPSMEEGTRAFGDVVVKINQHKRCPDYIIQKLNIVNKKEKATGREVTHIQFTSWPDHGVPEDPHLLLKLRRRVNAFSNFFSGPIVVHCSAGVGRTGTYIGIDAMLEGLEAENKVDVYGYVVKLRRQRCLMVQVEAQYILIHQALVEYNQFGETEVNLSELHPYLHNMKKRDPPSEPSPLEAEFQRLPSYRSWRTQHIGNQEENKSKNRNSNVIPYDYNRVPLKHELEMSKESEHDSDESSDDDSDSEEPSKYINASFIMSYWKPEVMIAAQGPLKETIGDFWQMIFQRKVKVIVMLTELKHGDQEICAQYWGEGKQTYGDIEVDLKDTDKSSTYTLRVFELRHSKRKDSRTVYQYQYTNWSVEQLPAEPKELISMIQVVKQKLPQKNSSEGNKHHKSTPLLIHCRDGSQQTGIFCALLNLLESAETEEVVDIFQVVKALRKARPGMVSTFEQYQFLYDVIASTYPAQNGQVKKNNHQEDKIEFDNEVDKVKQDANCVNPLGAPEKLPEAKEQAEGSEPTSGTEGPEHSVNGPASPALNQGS
Description: Inhibition of recombinant CD45.

Assay [11] deals with T5, Tyrosine-protein phosphatase non-receptor type 7 (Homo sapiens, UniProt P35236).
T5 sequence (P35236 whole entry): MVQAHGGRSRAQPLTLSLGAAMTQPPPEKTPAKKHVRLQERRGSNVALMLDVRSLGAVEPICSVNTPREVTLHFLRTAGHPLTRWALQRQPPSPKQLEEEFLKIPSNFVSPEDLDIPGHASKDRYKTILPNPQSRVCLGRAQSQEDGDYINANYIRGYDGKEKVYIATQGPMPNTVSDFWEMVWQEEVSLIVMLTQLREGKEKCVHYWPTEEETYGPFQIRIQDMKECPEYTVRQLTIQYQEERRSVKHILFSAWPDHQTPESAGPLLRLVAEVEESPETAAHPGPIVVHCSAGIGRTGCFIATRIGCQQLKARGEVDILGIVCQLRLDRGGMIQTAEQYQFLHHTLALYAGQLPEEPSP
Description: Inhibition of recombinant HePTP.

Another assay deals with Keratinocyte. The assay can be described thus: Cytotoxicity against human keratinocytes at 20 uM after 24 hrs by Trypan blue assay. Format: functional, cell-based. The method in brief: as §1

Active and inactive are the calls of the source. No cut-off for these calls is given here.

Sequence of Dual specificity protein phosphatase 3 (P51452 whole entry): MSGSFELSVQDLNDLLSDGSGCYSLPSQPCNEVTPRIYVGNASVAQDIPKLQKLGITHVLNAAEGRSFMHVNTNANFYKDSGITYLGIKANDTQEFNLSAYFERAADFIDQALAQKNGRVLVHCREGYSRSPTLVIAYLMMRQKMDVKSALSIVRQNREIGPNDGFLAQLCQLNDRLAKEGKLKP

As usually defined, the IC50 is the concentration that inhibits the measured activity by half. Consider `O=C1/C(=C/c2cn(-c3ccccc3)nc2-c2ccc(OCc3ccccc3Cl)cc2)SC(=S)N1CCS(=O)(=O)O`, for which the 50% inhibitory concentration (IC50) in [1] amounted to 0.071 µM; in assay [4], 3.4 µM; in [6], 0.59 µM; in assay [7], 0.47 µM; in [10], 0.3 µM; in assay [11], 1.2 µM. In addition, the outcome in the assay with HeLa [2] was Active. Besides, the outcome in the assay with Ca-Ski [3] and in the assay on HeLa [5] was inactive. Also, the Activity entry with HeLa [8] was “<=30%”; in the assay on Ca-Ski [9] it was above 50%.
Regarding `O=C1/C(=C/c2cn(-c3ccccc3)nc2-c2ccc(OCc3ccc(Cl)cc3)cc2)SC(=S)N1CCS(=O)(=O)O`, the result with HeLa [2] was Active. For the same compound, the IC50 in assay [4] was found to be 2.4 µM. The Activity result was “Not toxic” in the assay on Keratinocyte, “<=30%” in the assay on HeLa [8] and above 50% in the assay on Ca-Ski [9].
